Laboratory results published in ChEMBL document CHEMBL1255483, “Intra- and extracellular activities of dicloxacillin against Staphylococcus aureus in vivo and in vitro” (Antimicrob Agents Chemother, 2010).
In brackets after ≈: the same amount, converted by molar mass. Activity calls are given as the source filed them. The rule behind the calls is not given here.

Assays:
[1] = fT>MIC in Staphylococcus aureus E19977 infected NMRI mouse at 80 mg/kg administered every 8 hrs; format: functional
In short: (§1)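 Calculated percentage of 24 h at steady state that free plasma DCX exceeds the strain MIC (microdilution, pH 7.4). Concentrations were simulated from single subcutaneous dose plasma curves in NMRI mice (S. lutea bioassay), adjusted with a square-root model of concentration-dependent free fraction from ultrafiltration. The regimen was dosed subcutaneously in mice infected intraperitoneally with 10^7.4 CFU, and peritoneal CFU were read after 24 h of therapy.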

[2] = fT>MIC in Staphylococcus aureus E19977 infected NMRI mouse at 400 mg/kg administered every 12 hrs; format: functional; in short: as §1
[3] = fT>MIC in Staphylococcus aureus E19977 infected NMRI mouse at 120 mg/kg administered every 24 hrs; format: functional; in short: as §1
Staphylococcus aureus [4] = test: Bacteriostatic activity against Staphylococcus aureus ATCC 25923 infected in human THP-1 cells after 24 hrs; format: functional
In short: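 Human THP-1 macrophages were infected with opsonized S. aureus at 4 bacteria per macrophage for 45 min. Non-phagocytized bacteria were removed by washing and a brief incubation in PBS with gentamicin 50 mg/liter. Cells were then incubated up to 24 h with DCX over a wide range of extracellular concentrations. The read-out was Δlog CFU per mg cell protein versus time zero (n = 3), with sigmoidal fitting and Cstatic by interpolation.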

Staphylococcus aureus [5] = test: Bactericidal activity against Staphylococcus aureus E19977 assessed as log reduction in bacterial count at 100 times MIC after 24 hrs by time-kill assay; format: functional
In short: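 Broth time-kill: MSSA at 10⁶ CFU/ml exposed to a wide range of dicloxacillin concentrations. CFU counted after 5 and 24 h and expressed as change in log₁₀ CFU/ml from time zero. Multiples refer to the MIC by CLSI microdilution at pH 7.4. n = 3.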

Staphylococcus aureus [6] = test: Bacteriostatic activity against Staphylococcus aureus E19977 at MIC between 5 to 24 hrs; format: functional, organism-based
In short: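 Extracellular broth time- and concentration-kill test. The inoculum was ~10⁶ CFU/ml, exposed to a wide range of DCX concentrations, with CFU counted after 5 and 24 h. The read-out was Δlog CFU/ml versus time zero (mean ± SD, n = 3). A sigmoidal fit with slope 1 gave Emax and EC50. Cstatic was read by graphical interpolation as the concentration giving no change from the inoculum.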

THP-1 = test: Cytotoxicity against human THP1 cells at 500 mg/L after 24 hrs by trypan blue exclusion method; format: cell-based; conditions: thp-1, 24 h
In short: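 THP-1 macrophage viability was checked by trypan blue exclusion after 24 h of exposure to DCX at concentrations up to 500 mg/liter.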

Staphylococcus aureus [7] = test: Bactericidal activity against Staphylococcus aureus E19977 infected in human THP1 cells assessed as log reduction in bacterial count at 100 times MIC after 24 hrs by time-kill assay; format: functional, THP-1
In short: (§2)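 Intracellular model in THP-1 macrophages: opsonized S. aureus was added at 4 bacteria per macrophage for 45 min. Non-phagocytized bacteria were removed by washing and brief PBS incubation with gentamicin (50 mg/liter). Cells were then incubated up to 24 h with a wide range of extracellular dicloxacillin concentrations. Result is change in log₁₀ CFU per mg cell protein from time zero. n = 3.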

Staphylococcus aureus [8] = test: Antimicrobial activity against Staphylococcus aureus E19977 infected in human THP1 cells assessed as log reduction in bacterial count at MIC after 24 hrs by time-kill assay; format: functional, THP-1; in short: as §2
[9] = Cmax in NMRI mouse at 30 mg/kg, sc; format: ADME, organism-based; parameters: dose 30 mg/kg, route subcutaneous; conditions: in vivo
In short: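 Single subcutaneous dicloxacillin doses were given to NMRI mice. EDTA plasma was assayed by microbiological bioassay with S. lutea ATCC 9391 (detection limit 1.5 mg/liter, linear to 100 mg/liter, CV ~5%). Cmax was obtained by noncompartmental analysis.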

[10] = Cmax in NMRI mouse at 1200 mg/kg, sc; format: ADME, organism-based; parameters: dose 1200 mg/kg, route subcutaneous; conditions: in vivo
[11] = Ratio of fAUC (24 hrs) in NMRI mouse at 120 mg/kg administered every 3 hrs to MIC for Staphylococcus aureus E19977; format: functional
In short: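 Free-drug AUC24/MIC was modelled for repeated subcutaneous regimens. Single-dose NMRI plasma concentration-time curves were combined with the best-fitting square-root expression for the concentration-dependent free fraction. The result was divided by the E19977 MIC.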

[12] = Ratio of fAUC (24 hrs) in NMRI mouse at 200 mg/kg administered every 4 hrs to MIC for Staphylococcus aureus E19977; format: functional
In short: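 Computed from modelled dosing regimens, not measured directly. Single subcutaneous doses were given to NMRI mice, and plasma was assayed by S. lutea bioassay. AUC24 came from noncompartmental analysis, with terminal exponential extrapolation to 24 h. The free fraction came from a square-root fit to ultrafiltration protein-binding data, with saturable binding included. MIC was by broth microdilution.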

[13] = Ratio of fAUC (24 hrs) in NMRI mouse at 300 mg/kg administered every 12 hrs to MIC for Staphylococcus aureus E19977; format: functional
In short: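 Modeled free AUC over 24 h divided by the MIC, not measured directly. Single subcutaneous DCX doses were given to NMRI mice, and plasma was assayed by S. lutea bioassay. Noncompartmental analysis used trapezoidal mean points plus a fitted monoexponential extrapolated to 24 h. Free fraction came from a square-root fit to plasma ultrafiltration binding (10–400 mg/liter spike, 1 h, 37°C). The MIC was measured by broth microdilution at pH 7.4.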

[14] = Ratio of fCmax in NMRI mouse at 30 mg/kg administered every 2 hrs to MIC for Staphylococcus aureus E19977; format: functional
In short: (§3)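 Free Cmax/MIC was modelled, not measured. Single-dose subcutaneous plasma curves from NMRI mice were projected to the multiple-dose regimens. Free fraction came from a square-root fit of unbound fraction versus total concentration. Binding was measured by ultrafiltration of mouse plasma spiked with 10–400 mg/liter and held 1 h at 37°C. MIC was for strain E19977.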

[15] = Ratio of fCmax in NMRI mouse at 160 mg/kg administered every 3 hrs to MIC for Staphylococcus aureus E19977; format: functional; in short: as §3
[16] = Ratio of fCmax in NMRI mouse at 120 mg/kg administered every 6 hrs to MIC for Staphylococcus aureus E19977; format: functional; in short: as §3
[17] = fT>MIC in Staphylococcus aureus E19977 infected NMRI mouse at 76 mg/kg administered every 2 hrs; format: functional; in short: as §1
Staphylococcus aureus [18] = test: Bactericidal activity against Staphylococcus aureus E19977 infected in human THP1 cells assessed as log reduction in bacterial count at 10 times MIC after 24 hrs by time-kill assay; format: functional, THP-1; in short: as §2
[19] = fT>MIC in Staphylococcus aureus E19977 infected NMRI mouse at 80 mg/kg administered every 3 hrs
[20] = fT>MIC in Staphylococcus aureus E19977 infected NMRI mouse at 340 mg/kg administered every 24 hrs
Staphylococcus aureus [21] = test: Antimicrobial activity against Staphylococcus aureus E19977 by broth microdilution method at pH 7.4
[22] = Ratio of fAUC (24 hrs) in NMRI mouse at 340 mg/kg administered every 24 hrs to MIC for Staphylococcus aureus E19977

In the case of `Cc1onc(-c2c(Cl)cccc2Cl)c1C(=O)N[C@@H]1C(=O)N2[C@@H]1SC(C)(C)[C@@H]2C(=O)O` [DICLOXACILLIN], the “fT>MIC” value [1] is reported as 25%, the “fT>MIC” value [2] is reported as 35.97% and the “fT>MIC” value [3] is reported as 9.44%. The Activity (Staphylococcus aureus [4]) was 0.11 mg/L, the FC (Staphylococcus aureus [5]) was 3 and the Activity (Staphylococcus aureus [6]) was “Active”. The Activity (THP-1) was “Non-toxic”, the FC (Staphylococcus aureus [7]) was <1 and the FC (Staphylococcus aureus [8]) was 1. The Cmax [9] was 36 µg/mL, the Cmax [10] was 222 µg/mL and the fAUC/MIC [11] was 350.73 h. The fAUC/MIC [12] was 616.07 h, the fAUC/MIC [13] was 439.15 h and the Ratio [14] was 6.27. For the same compound, the Ratio [15] was 81.58, the Ratio [16] was 61.6 and the “fT>MIC” value [17] was 100%. For the same compound, the FC (Staphylococcus aureus [18]) was <1, the “fT>MIC” value [19] was 66.67% and the “fT>MIC” value [20] was 17.78%. It also gave an MIC (Staphylococcus aureus [21]) of 0.5 mg/L (≈ 1.06 µM) and a fAUC/MIC [22] of 259.37 h.
